In ChEMBL document CHEMBL3393003, “1,2,3,9b-Tetrahydro-5H-imidazo[2,1-a]isoindol-5-ones as a new class of respiratory syncytial virus (RSV) fusion inhibitors. Part 2: identification of BTA9881 as a preclinical candidate” (Bioorg Med Chem Lett, 2015):

Legend:
[1] = test system: Respiratory syncytial virus; test: Antiviral activity against respiratory syncytial virus A2 infected in human Hep2 cells assessed as reduction in virus-induced cytopathic effect after 5 days by MTT assay; assay type: functional, organism-based; settings: A2, HEp-2, 120 h
Outline: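 HEp2 cells (1.0 × 10⁴/well) infected at low moi (RSV A2 at moi 0.01) and added to serial compound dilutions; incubated 5 days at 37 °C, 5% CO₂. CPE read by MTT (1 mg/ml) metabolism after 2 h incubation.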

[2] = Cytotoxicity against human Hep2 cells assessed as reduction in cell viability after 5 days by MTT assay; assay type: cell-based, HEp-2
Outline: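 Uninfected HEp2 cells (1.0 × 10⁴/well) exposed to serial compound dilutions for 5 days at 37 °C, 5% CO₂. Viability read by MTT (1 mg/ml) metabolism after 2 h incubation.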

[3] = test system: Respiratory syncytial virus; test: Potency shift index, ratio of EC50 for respiratory syncytial virus A2 infected in human Hep2 in presence of 1.5 mg/mL Alpha-1-acid glycoprotein to EC50 for respiratory syncytial virus A2 infected in human Hep2 in absence of Alpha-1-acid glycoprotein; assay type: functional
[4] = Elimination half life in Sprague-Dawley rat at 19 mg/kg, po; assay type: ADME, organism-based; design: dose 19 mg/kg, route oral; settings: in vivo, read-out: beta t1/2 (converted)
Outline: (§1)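 Male Sprague Dawley rats, n = 2, oral dose as suspension in hydroxypropylmethylcellulose, in carboxymethylcellulose, or in 0.5% HPMC/0.5% benzyl alcohol/0.4% Tween80. Cmax (µM), T1/2 and F (%) derived from plasma levels.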

[5] = Drug metabolism in iv dosed Sprague-Dawley rat urine assessed as formation of pyridine N-oxides level; assay type: ADME, organism-based; settings: in vivo
Plasma [6] = test: Drug metabolism in iv dosed Sprague-Dawley rat plasma assessed as formation of pyridine N-oxides level; assay type: ADME, organism-based; settings: in vivo
[7] = Plasma clearance in Sprague-Dawley rat at 0.9 mg/kg, iv; assay type: ADME, organism-based; design: dose 0.9 mg/kg, route intravenous
[8] = Oral bioavailability in Sprague-Dawley rat at 19 mg/kg; assay type: ADME, organism-based; settings: in vivo; outline: as §1
[9] = Cmax in Sprague-Dawley rat at 19 mg/kg, po; assay type: ADME, organism-based; design: dose 19 mg/kg, route oral; settings: in vivo; outline: as §1
Plasma [10] = test: Drug metabolism in orally dosed Sprague-Dawley rat plasma assessed as formation of pyridine N-oxides level; assay type: ADME, organism-based; settings: in vivo, po
[11] = Elimination half life in Sprague-Dawley rat at 0.9 mg/kg, iv; assay type: ADME, organism-based; design: dose 0.9 mg/kg, route intravenous; settings: in vivo, read-out: beta t1/2 (converted)
[12] = Apparent volume of distribution in Sprague-Dawley rat at 0.9 mg/kg, iv; assay type: ADME, organism-based; design: dose 0.9 mg/kg, route intravenous; settings: in vivo, read-out: Vz
[13] = Drug metabolism in orally dosed Sprague-Dawley rat urine assessed as formation of pyridine N-oxides level; assay type: ADME, organism-based; settings: in vivo, po

SMILES	EC50 [1]	CC50 at 120 h [2]	Ratio EC50 [3]	also measured
O=C(c1cc2ccccc2o1)N1CCN2C(=O)c3ccncc3C12c1ccc(Cl)cc1 (racemic)	6400 nM	> 17000 nM	–	–
O=C(c1ccoc1)N1CCN2C(=O)c3ccncc3C12c1ccc(Cl)cc1 (racemic)	96 nM	> 19000 nM	2.4	–
O=C(c1ccon1)N1CCN2C(=O)c3ccncc3C12c1ccc(Cl)cc1 (racemic)	180 nM	> 20000 nM	11	–
Cc1cc(C(=O)N2CCN3C(=O)c4ccncc4C32c2ccc(Cl)cc2)c(C)o1 (racemic)	120 nM	> 18000 nM	14	–
Cc1oc(-c2ccccc2)cc1C(=O)N1CCN2C(=O)c3ccncc3C21c1ccc(Cl)cc1 (racemic)	1600 nM	> 15000 nM	–	–
O=C(c1cccs1)N1CCN2C(=O)c3ccncc3C12c1ccc(Cl)cc1 (racemic)	130 nM	> 18000 nM	12	–
O=C(c1ccsc1)N1CCN2C(=O)c3ccncc3C12c1ccc(Cl)cc1 (racemic)	170 nM	> 18000 nM	27	–
O=C(c1cscn1)N1CCN2C(=O)c3ccncc3C12c1ccc(Cl)cc1 (racemic)	180 nM	> 18000 nM	16	–
Cc1nc(C(=O)N2CCN3C(=O)c4ccncc4C23c2ccc(Cl)cc2)cs1 (racemic)	73 nM	> 18000 nM	5.7	–
O=C(c1csc(-c2cccs2)n1)N1CCN2C(=O)c3ccncc3C12c1ccc(Cl)cc1 (racemic)	27 nM	> 15000 nM	16	–
O=C(c1csc(-c2cccnc2)n1)N1CCN2C(=O)c3ccncc3C12c1ccc(Cl)cc1 (racemic)	25 nM	> 15000 nM	10	–
O=C(c1csc(-c2ccncc2)n1)N1CCN2C(=O)c3ccncc3C12c1ccc(Cl)cc1 (racemic)	2300 nM	> 15000 nM	–	–
Cn1cnc(C(=O)N2CCN3C(=O)c4ccncc4C23c2ccc(Cl)cc2)c1 (racemic)	750 nM	> 20000 nM	–	–
Cn1cncc1C(=O)N1CCN2C(=O)c3ccncc3C21c1ccc(Cl)cc1 (racemic)	730 nM	> 20000 nM	–	–
Cn1cc(C(=O)N2CCN3C(=O)c4ccncc4C32c2ccc(Cl)cc2)c(C(F)(F)F)n1 (racemic)	31 nM	> 16000 nM	4.3	half-life [4]: 7.1 h; Drug metabolism [5]: metabolite_detected; Drug metabolism (Plasma [6]): metabolite_detected; clearance [7]: 4 mL/min/kg; bioavailability [8]: 38%; Cmax [9]: 3.6 µM; Drug metabolism (Plasma [10]): metabolite_detected; half-life [11]: 5.6 h; Vd [12]: 1.9 L/kg; Drug metabolism [13]: metabolite_detected
Cn1cccc1C(=O)N1CCN2C(=O)c3ccncc3C21c1ccc(Cl)cc1 (racemic)	20 nM	> 20000 nM	91	–
O=C(c1cccc(Cl)n1)N1CCN2C(=O)c3ccncc3C12c1ccc(Cl)cc1 (racemic)	110 nM	> 17000 nM	27	–
O=C(c1ccccn1)N1CCN2C(=O)c3ccncc3C12c1ccc(Cl)cc1 (racemic)	770 nM	> 19000 nM	–	–
O=C(c1ccc2ccccc2n1)N1CCN2C(=O)c3ccncc3C12c1ccc(Cl)cc1 (racemic)	8500 nM	> 17000 nM	–	–
O=C(c1cccnc1)N1CCN2C(=O)c3ccncc3C12c1ccc(Cl)cc1 (racemic)	210 nM	> 51000 nM	2.8	–
O=C(c1ccc(F)nc1)N1CCN2C(=O)c3ccncc3C12c1ccc(Cl)cc1 (racemic)	93 nM	> 48000 nM	1.8	Drug metabolism [5]: metabolite_detected; Drug metabolism (Plasma [6]): metabolite_detected; Drug metabolism (Plasma [10]): metabolite_detected; Drug metabolism [13]: metabolite_detected
